Results: ChEMBL document CHEMBL1130286, “Nicotinamide derivatives as a new class of gastric H+/K(+)-ATPase inhibitors. 1. Synthesis and structure-activity relationships of N-substituted 2-(benzhydryl- and benzylsulfinyl)nicotinamides” (J Med Chem, 1997)
Blank lines part the entries; values can stand above or below the compound they belong to. Active and inactive are the calls of the source. No cut-off for these calls is given here.

Experiments:
[1] = tested on: Potassium-transporting ATPase (Oryctolagus cuniculus); experiment: Percent inhibition of [14C]aminopyrine (AP) accumulation in dibutyryl cAMP stimulated rbbit parietal cells at 10 uM
[2] = t1/2 is the time taken for the conversion of nicotinamides to isothiazolopyridine at pH=7.0; type: ADME
Procedure, shortened: (§1)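 Compound from a 10 µM DMSO solution was diluted into 100 mM HCl (pH 1) or pH-adjusted McIlvaine buffer (pH 3-7) containing Triton. Mixtures were incubated at 37 °C for various times. Remaining compound was measured by reversed-phase C18 HPLC (CH₃CN/10 mM phosphate pH 7.0) with UV detection at 254 nm, and half-lives were determined from these time points.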

[3] = t1/2 is the time taken for the conversion of nicotinamides to isothiazolopyridine at pH=5.0; type: ADME
Procedure, shortened: as §1

[4] = target: Potassium-transporting ATPase (Sus scrofa, UniProt P19156); experiment: Inhibition of porcine gastric H+/K+ ATPase; type: tissue-based, Stomach
Chain of Potassium-transporting ATPase (P18434 whole entry): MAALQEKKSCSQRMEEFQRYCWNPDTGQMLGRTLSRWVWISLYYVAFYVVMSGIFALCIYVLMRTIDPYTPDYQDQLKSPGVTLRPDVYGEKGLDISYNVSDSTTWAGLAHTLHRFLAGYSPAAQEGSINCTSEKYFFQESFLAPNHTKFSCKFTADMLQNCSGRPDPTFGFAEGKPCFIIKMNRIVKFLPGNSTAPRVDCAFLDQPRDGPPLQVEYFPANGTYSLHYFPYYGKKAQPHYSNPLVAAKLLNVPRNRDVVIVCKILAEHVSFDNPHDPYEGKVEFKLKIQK
Chain of Potassium-transporting ATPase (P19156 whole entry): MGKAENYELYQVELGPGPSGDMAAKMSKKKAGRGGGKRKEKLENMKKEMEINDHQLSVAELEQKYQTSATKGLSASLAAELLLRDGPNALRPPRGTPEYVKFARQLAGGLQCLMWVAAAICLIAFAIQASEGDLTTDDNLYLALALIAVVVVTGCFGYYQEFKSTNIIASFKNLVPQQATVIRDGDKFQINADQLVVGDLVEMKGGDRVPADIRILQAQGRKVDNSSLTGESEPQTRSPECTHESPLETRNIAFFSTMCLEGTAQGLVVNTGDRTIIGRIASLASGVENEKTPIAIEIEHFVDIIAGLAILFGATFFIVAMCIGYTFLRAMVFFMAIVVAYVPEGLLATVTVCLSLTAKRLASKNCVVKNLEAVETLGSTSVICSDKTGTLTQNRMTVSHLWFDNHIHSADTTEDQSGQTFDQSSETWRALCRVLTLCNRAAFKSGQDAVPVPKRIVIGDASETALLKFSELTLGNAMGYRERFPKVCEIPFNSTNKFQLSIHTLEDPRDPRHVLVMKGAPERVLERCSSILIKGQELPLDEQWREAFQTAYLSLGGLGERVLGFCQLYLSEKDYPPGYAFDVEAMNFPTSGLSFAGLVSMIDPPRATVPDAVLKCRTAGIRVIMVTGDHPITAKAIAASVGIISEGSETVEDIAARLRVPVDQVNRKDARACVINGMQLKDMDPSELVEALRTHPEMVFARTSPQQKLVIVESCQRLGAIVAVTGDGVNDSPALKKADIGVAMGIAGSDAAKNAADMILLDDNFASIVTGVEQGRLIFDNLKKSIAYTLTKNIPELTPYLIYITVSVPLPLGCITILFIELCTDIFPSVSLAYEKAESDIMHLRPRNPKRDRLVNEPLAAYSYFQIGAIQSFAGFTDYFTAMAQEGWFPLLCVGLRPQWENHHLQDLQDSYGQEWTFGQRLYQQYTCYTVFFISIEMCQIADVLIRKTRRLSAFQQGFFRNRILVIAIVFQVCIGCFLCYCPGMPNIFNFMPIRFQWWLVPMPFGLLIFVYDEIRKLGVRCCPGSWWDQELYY
Procedure, shortened: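 Porcine gastric microsomes (15 µg protein) were preincubated 30 min at 37 °C with compound in 50 mM Tris-HCl pH 7.4, 4 mM MgCl₂ and 5 µg/mL gramicidin, with or without 20 mM KCl. Reaction was started with 2 mM ATP (final) and run 20 min at 37 °C, then stopped with trichloroacetic acid. Released phosphate was measured by the Sanui method. Activity was the K⁺-dependent rate, with the K⁺-free rate subtracted.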

Oryctolagus cuniculus [5] = species: Oryctolagus cuniculus; experiment: Percent inhibition of [14C]aminopyrine (AP) accumulation stimulated by dibutyryl uM; Not effective; type: functional
Procedure, shortened: (§2)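 Parietal cells were isolated from rabbit gastric tissue, and the cell-rich fraction (1-2 × 10⁷ cells/300 µL) was put in Earle's balanced salt solution. The medium held 5.6 kBq [¹⁴C]aminopyrine, 25 mM HEPES-NaOH pH 7.4, 0.2% BSA and test compound. Cells were stimulated with 1 mM dbcAMP at 37 °C for 30 min under 95% O₂/5% CO₂, then centrifuged, solubilized and scintillation-counted. Counts with 0.1 mM dinitrophenol were subtracted, and IC50 came from regression lines.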

Rattus norvegicus [6] = species: Rattus norvegicus; experiment: Inhibition of histamine induced gastric acid secretion in pylorus-ligated rats; type: functional; details: Stomach
Procedure, shortened: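 Male Wistar rats (~200 g) were fasted 24 h with water allowed, 4-7 per group. Under urethane (1 g/kg) the pylorus was ligated, and drug or vehicle was given intraduodenally right after ligation. Histamine (30 mg/kg) was given sc 30 min later. After 3 h, gastric juice volume was measured and acid titrated to pH 7 with 0.01 N NaOH. Total acid output versus controls gave percent inhibition.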

[7] = target: Potassium-transporting ATPase (Oryctolagus cuniculus); experiment: Inhibition of [14C]aminopyrine (AP) accumulation stimulated by dibutyryl cyclic AMP in isolated rabbit parietal cells
[8] = t1/2 is the time taken for the conversion of nicotinamides to isothiazolopyridine at pH=3.0; type: ADME
Procedure, shortened: as §1

[9] = t1/2 is the time taken for the conversion of nicotinamides to isothiazolopyridine at pH=1.0; type: ADME
Procedure, shortened: as §1

Oryctolagus cuniculus [10] = species: Oryctolagus cuniculus; experiment: Percent inhibition of [14C]aminopyrine (AP) accumulation stimulated by dibutyryl uM; type: functional
Procedure, shortened: as §2

Rattus norvegicus [11] = experiment: Percent inhibition of histamine induced gastric acid secretion in pylorus-ligated rats at 10 mg/Kg intraduodenal dose; details: Stomach
Rattus norvegicus [12] = experiment: Percent inhibition of histamine induced gastric acid secretion in pylorus-ligated rats at 3 mg/Kg intraduodenal dose; details: Stomach
Oryctolagus cuniculus [13] = species: Oryctolagus cuniculus; experiment: Percent inhibition of [14C]aminopyrine (AP) accumulation stimulated by dibutyryl cyclic AMP in isolated rabbit parietal cells; type: functional
Procedure, shortened: as §2

Rattus norvegicus [14] = experiment: Percent inhibition of histamine induced gastric acid secretion in pylorus-ligated rats at 100 mg/Kg intraduodenal dose; details: Stomach
Rattus norvegicus [15] = experiment: Percent inhibition of histamine induced gastric acid secretion in pylorus-ligated rats at 100 mg/Kg intraduodenal dose; Not effective; details: Stomach
Rattus norvegicus [16] = experiment: Percent inhibition of histamine induced gastric acid secretion in pylorus-ligated rats at 100 mg/Kg […] dose; Not effective; type: functional, organism-based; details: Stomach

- inhibition [1]: 58.3%
Structure (SMILES): CN(C)c1ccc(NC(=O)c2cccnc2[S+]([O-])C(c2ccccc2)c2ccccc2)cc1 (stereo not given)

- half-life [2]: 23.1 h
- half-life [3]: 70.2 min
Structure (SMILES): COc1ccnc(C[S+]([O-])c2nc3ccc(OC(F)F)cc3[nH]2)c1OC (stereo not given) [PANTOPRAZOLE]

- inhibition [1]: 14.7%
Structure (SMILES): O=C(Nc1nccs1)c1cccnc1[S+]([O-])C(c1ccccc1)c1ccccc1 (stereo not given)

- IC50 [4]: 530 nM
Structure (SMILES): CC(C)Cn1sc2ncccc2c1=O

Structure (SMILES): COc1ncccc1NC(=O)c1cccnc1[S+]([O-])C(c1ccccc1)c1ccccc1 (stereo not given)
- inhibition (Oryctolagus cuniculus [5]): inactive

- IC50 [7]: 450 nM
- IC50 [4]: > 100000 nM
- half-life [8]: 0.71 h
- half-life [9]: < 1.2 min
Structure (SMILES): CCOc1cc(OC)ccc1C[S+]([O-])c1ncccc1C(=O)Nc1ccncc1 (stereo not given)
- ED50 (Rattus norvegicus [6]): 19 mg/kg

- inhibition [1]: 47.6%
Structure (SMILES): O=C(Nc1c2ccccc2nc2ccccc12)c1cccnc1[S+]([O-])C(c1ccccc1)c1ccccc1 (stereo not given)

- inhibition [1]: 57.4%
Structure (SMILES): Nc1ccc(NC(=O)c2cccnc2[S+]([O-])C(c2ccccc2)c2ccccc2)cc1 (stereo not given)

Structure (SMILES): O=C(Nc1ncccn1)c1cccnc1[S+]([O-])C(c1ccccc1)c1ccccc1 (stereo not given)
- inhibition (Oryctolagus cuniculus [5]): inactive

- IC50 [7]: 400 nM
- IC50 [4]: > 100000 nM
- half-life [8]: 0.49 h
- half-life [9]: < 1.2 min
Structure (SMILES): CCOc1ccc(C[S+]([O-])c2ncccc2C(=O)Nc2ccncc2)c(OCC)c1 (stereo not given)
- ED50 (Rattus norvegicus [6]): 11.2 mg/kg

- IC50 [4]: 220 nM
Structure (SMILES): O=c1c2cccnc2sn1-c1ccncc1

- IC50 [7]: 1200 nM
- IC50 [4]: 7300 nM
- half-life [8]: < 0.03 h
- half-life [3]: 17.4 min
- half-life [9]: < 1.2 min
Structure (SMILES): COc1cc(OC)c(C[S+]([O-])c2ncccc2C(=O)Nc2ccncc2)c(OC)c1 (stereo not given)
- ED50 (Rattus norvegicus [6]): 6.8 mg/kg

- inhibition [1]: 11.3%
- half-life [9]: 462 min
Structure (SMILES): COc1cc(C[S+]([O-])c2ncccc2C(=O)Nc2ccncc2)cc(OC)c1OC (stereo not given)

- half-life [8]: 116 h
- inhibition [1]: 19.6%
- half-life [9]: 27 min
Structure (SMILES): COc1ccc(C[S+]([O-])c2ncccc2C(=O)Nc2ccncc2)c(OC)c1OC (stereo not given)

Structure (SMILES): Cc1c(OCC(F)(F)F)ccnc1C[S+]([O-])c1nc2ccccc2[nH]1 (stereo not given) [LANSOPRAZOLE]
- half-life [2]: 6.08 h
- half-life [3]: 16.8 min

- inhibition [1]: 93.5%
Structure (SMILES): CN(C)CCc1ccc(NC(=O)c2cccnc2[S+]([O-])C(c2ccccc2)c2ccccc2)cc1 (stereo not given)
- Inhibition (Oryctolagus cuniculus [10]): 7.4%

Structure (SMILES): O=C(Nc1cnccn1)c1cccnc1[S+]([O-])C(c1ccccc1)c1ccccc1 (stereo not given)
- inhibition (Oryctolagus cuniculus [5]): inactive

- half-life [8]: 2.75 h
- IC50 (Oryctolagus cuniculus [13]): 2000 nM
- half-life [9]: < 1.2 min
Structure (SMILES): COCOCCOc1cc(OC)ccc1C[S+]([O-])c1ncccc1C(=O)Nc1ccncc1 (stereo not given)
- inhibition in vivo at 10 mg/kg (Rattus norvegicus [11]): 76.6%
- inhibition in vivo at 3 mg/kg (Rattus norvegicus [12]): 14.4%

- inhibition [1]: 1.3%
Structure (SMILES): CC(C)CNC(=O)c1cccnc1[S+]([O-])C(c1ccccc1)c1ccccc1 (stereo not given)

- inhibition [1]: 24.4%
Structure (SMILES): Cc1ccc2cccc(NC(=O)c3cccnc3[S+]([O-])C(c3ccccc3)c3ccccc3)c2n1 (stereo not given)

- inhibition [1]: 33.1%
- half-life [9]: 128 min
Structure (SMILES): COc1ccc(C[S+]([O-])c2ncccc2C(=O)Nc2ccncc2)cc1 (stereo not given)
- inhibition in vivo at 100 mg/kg (Rattus norvegicus [14]): 44.4%

- IC50 [7]: 460 nM
- IC50 [4]: > 100000 nM
- half-life [8]: 0.09 h
- half-life [3]: 257 min
- half-life [9]: < 1.2 min
Structure (SMILES): COc1cc(C)c(C[S+]([O-])c2ncccc2C(=O)Nc2ccncc2)c(OC)c1 (stereo not given)
- ED50 (Rattus norvegicus [6]): 5.7 mg/kg

Structure (SMILES): O=C(Nc1ccccn1)c1cccnc1[S+]([O-])C(c1ccccc1)c1ccccc1 (stereo not given)
- Inhibition (Oryctolagus cuniculus [10]): 8%

- half-life [8]: 8.25 h
- IC50 (Oryctolagus cuniculus [13]): 2200 nM
- half-life [9]: < 1.2 min
Structure (SMILES): COCOc1cc(OC)ccc1C[S+]([O-])c1ncccc1C(=O)Nc1ccncc1 (stereo not given)
- inhibition in vivo at 100 mg/kg (Rattus norvegicus [14]): 37.7%

- inhibition [1]: 61.8%
Structure (SMILES): O=C(Nc1ccc2ncccc2c1)c1cccnc1[S+]([O-])C(c1ccccc1)c1ccccc1 (stereo not given)
- inhibition in vivo at 100 mg/kg (Rattus norvegicus [14]): 21.7%

- inhibition [1]: 55%
Structure (SMILES): O=C(Nc1ccncc1)c1cccnc1[S+]([O-])C(c1ccccc1)c1ccccc1 (stereo not given)
- inhibition in vivo at 100 mg/kg (Rattus norvegicus [14]): 30.2%

- inhibition [1]: 74.1%
Structure (SMILES): Cc1ccc(C(c2ccc(C)cc2)[S+]([O-])c2ncccc2C(=O)Nc2cccc3ncccc23)cc1 (stereo not given)
- inhibition in vivo at 100 mg/kg (Rattus norvegicus [14]): 30.4%

- IC50 [7]: 1900 nM
- half-life [8]: 28.8 h
- half-life [9]: 4.2 min
Structure (SMILES): COc1cc(OC)c(C[S+]([O-])c2ncccc2C(=O)Nc2ccncc2)cc1Br (stereo not given)
- inhibition in vivo at 100 mg/kg (Rattus norvegicus [14]): 34.8%

- inhibition [1]: 68.6%
Structure (SMILES): Cc1cc(C)c2ccc(NC(=O)c3cccnc3[S+]([O-])C(c3ccccc3)c3ccccc3)nc2n1 (stereo not given)
- inhibition (Rattus norvegicus [15]): inactive

- IC50 [7]: 1500 nM
Structure (SMILES): Cc1ccc(C(c2ccc(C)cc2)[S+]([O-])c2ncccc2C(=O)Nc2ccncc2)cc1 (stereo not given)
- inhibition in vivo at 100 mg/kg (Rattus norvegicus [14]): 48.1%

- half-life [2]: 10.5 h
- half-life [3]: 19.2 min
Structure (SMILES): COc1ccc2[nH]c([S+]([O-])Cc3ncc(C)c(OC)c3C)nc2c1 (stereo not given) [OMEPRAZOLE]
- ED50 (Rattus norvegicus [6]): 4.1 mg/kg

Structure (SMILES): O=C(NC1CCN(Cc2ccccc2)CC1)c1cccnc1[S+]([O-])C(c1ccccc1)c1ccccc1 (stereo not given)
- inhibition (Rattus norvegicus [16]): inactive

- inhibition [1]: 5%
Structure (SMILES): O=C(Nc1ccccc1)c1cccnc1[S+]([O-])C(c1ccccc1)c1ccccc1 (stereo not given)

- IC50 [7]: 26000 nM
- IC50 [4]: > 100000 nM
- half-life [8]: 38.5 h
- half-life [9]: 39.6 min
Structure (SMILES): COc1cccc(OC)c1C[S+]([O-])c1ncccc1C(=O)Nc1ccncc1 (stereo not given)
- inhibition in vivo at 100 mg/kg (Rattus norvegicus [14]): 60.7%
- inhibition in vivo at 10 mg/kg (Rattus norvegicus [11]): 12.7%

- inhibition [1]: 43.7%
Structure (SMILES): O=C(Nc1cccnc1)c1cccnc1[S+]([O-])C(c1ccccc1)c1ccccc1 (stereo not given)
- inhibition (Rattus norvegicus [15]): inactive

Structure (SMILES): O=C(Nc1cccc2ccccc12)c1cccnc1[S+]([O-])C(c1ccccc1)c1ccccc1 (stereo not given)
- inhibition (Oryctolagus cuniculus [5]): inactive

- IC50 [7]: 16600 nM
- IC50 [4]: > 100000 nM
- half-life [8]: 11.6 h
- half-life [9]: 7.2 min
Structure (SMILES): COc1ccc(C[S+]([O-])c2ncccc2C(=O)Nc2ccncc2)c(OC)c1C (stereo not given)

- IC50 [4]: 190 nM
Structure (SMILES): O=c1c2cccnc2sn1-c1ccccc1

- IC50 [7]: 1700 nM
- IC50 [4]: > 100000 nM
- half-life [8]: 3.3 h
- half-life [9]: < 1.2 min
Structure (SMILES): COc1ccc(C[S+]([O-])c2ncccc2C(=O)Nc2ccncc2)c(OCCF)c1 (stereo not given)
- ED50 (Rattus norvegicus [6]): 8.1 mg/kg

- IC50 [7]: 59000 nM
- half-life [8]: 1.78 h
- half-life [9]: < 1.2 min
Structure (SMILES): COc1ccc(C[S+]([O-])c2ncccc2C(=O)Nc2ccncc2)c(OCCO)c1 (stereo not given)

- IC50 [4]: > 100000 nM
- half-life [8]: 0.14 h
- inhibition [1]: 32.5%
- half-life [9]: < 1.2 min
Structure (SMILES): COc1cc(OC)c(OC)cc1C[S+]([O-])c1ncccc1C(=O)Nc1ccncc1 (stereo not given)
- inhibition in vivo at 100 mg/kg (Rattus norvegicus [14]): 21.7%

- IC50 [7]: 590 nM
- IC50 [4]: > 100000 nM
- half-life [8]: 0.84 h
- half-life [2]: > 100 h
- half-life [3]: 2310 min
- half-life [9]: < 1.2 min
Structure (SMILES): COc1ccc(C[S+]([O-])c2ncccc2C(=O)Nc2ccncc2)c(OC)c1 (stereo not given)
- ED50 (Rattus norvegicus [6]): 4.2 mg/kg
